Test results from ChEMBL document CHEMBL3596186, “Synthesis and biological evaluation of diarylthiazole derivatives as antimitotic and antivascular agents with potent antitumor activity” (Bioorg Med Chem, 2015).
Active and inactive are the calls of the source. No cut-off for these calls is given here.

How the values were obtained:
HepG2 [1] = experiment: Induction of apoptosis in human HepG2 cells assessed as early apoptotic cells at 0.2 uM after 24 hrs by annexin V/propidium iodide staining-based flow cytometry (reference value: 0.87%); type: functional
HepG2 [2] = experiment: Induction of apoptosis in human HepG2 cells assessed as late apoptotic cells at 0.2 uM after 24 hrs by annexin V/propidium iodide staining-based flow cytometry (reference value: 3.74%); type: functional
HepG2 [3] = experiment: Induction of apoptosis in human HepG2 cells assessed as viable cells at 0.2 uM after 24 hrs by annexin V/propidium iodide staining-based flow cytometry (reference value: 89.8%); type: functional; details: HepG2, 24 h, read-out: Activity
HepG2 [4] = experiment: Induction of apoptosis in human HepG2 cells assessed as late apoptotic cells at 0.5 uM after 24 hrs by annexin V/propidium iodide staining-based flow cytometry (reference value: 3.74%); type: functional
HepG2 [5] = experiment: Induction of apoptosis in human HepG2 cells assessed as late apoptotic cells at 1 uM after 24 hrs by annexin V/propidium iodide staining-based flow cytometry (reference value: 3.74%); type: functional
HepG2 [6] = experiment: Induction of apoptosis in human HepG2 cells assessed as necrotic cells at 0.2 uM after 48 hrs by annexin V/propidium iodide staining-based flow cytometry (reference value: 1.59%); type: functional
HepG2 [7] = experiment: Induction of apoptosis in human HepG2 cells assessed as viable cells at 0.2 uM after 48 hrs by annexin V/propidium iodide staining-based flow cytometry (reference value: 89.8%); type: functional; details: HepG2, 48 h, read-out: Activity
HepG2 [8] = experiment: Induction of apoptosis in human HepG2 cells assessed as necrotic cells at 0.5 uM after 48 hrs by annexin V/propidium iodide staining-based flow cytometry (reference value: 1.59%); type: functional
HepG2 [9] = experiment: Induction of apoptosis in human HepG2 cells assessed as viable cells at 0.5 uM after 48 hrs by annexin V/propidium iodide staining-based flow cytometry (reference value: 89.8%); type: functional; details: HepG2, 48 h, read-out: Activity
HepG2 [10] = experiment: Induction of apoptosis in human HepG2 cells assessed as viable cells at 1 uM after 48 hrs by annexin V/propidium iodide staining-based flow cytometry (reference value: 89.8%); type: functional; details: HepG2, 48 h, read-out: Activity
HepG2 [11] = experiment: Antimitotic activity in human HepG2 cells assessed as demolishment of microtubule at 0.5 uM after 24 hrs by DAPI staining-based immmunofluorescence assay; type: functional, cell-based
Summary of the method: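 HepG2 cells seeded in 6-well plates and treated with compound. Fixed in 4% paraformaldehyde, permeabilized with 0.5% Triton X-100 in PBS, blocked 30 min in 5% goat serum at room temperature. Stained with monoclonal anti-α-tubulin 1 h at room temperature, then fluorescent secondary antibody, nuclei labelled with DAPI. Viewed by fluorescence microscopy.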

HUVEC = experiment: Antivascular activity against HUVEC assessed as inhibition of tube formation after 8 hrs by Matrigel assay; type: functional, cell-based; details: Homo sapiens
Summary of the method: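 Wells of prechilled plates coated with Matrigel and solidified 45 min at 37 °C. HUVECs (1 × 10^4) in EBM-2 containing compound (125-500 nM) seeded onto the gel and incubated 8 h at 37 °C. Capillary networks photographed at 100×; tubule numbers and line lengths counted manually.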

SK-OV-3 = experiment: Antitumor activity against human SKOV3 cells xenografted in Balb/c athymic nude mouse assessed as tumor growth inhibition at 20 mg/kg, ip administered daily after 42 days; type: functional; details: SK-OV-3, ip, 1008 h, read-out: TGI
Summary of the method: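 Female Balb/C athymic nude mice, 5-6 weeks old, bearing s.c. right-flank SK-OV-3 xenografts implanted in HBSS. At about 100 mm3, groups of 6 given vehicle, 5-FU 10 mg/kg or compound 20 mg/kg i.p. daily. Tumors measured every 2 days (π/6 × L × W²); inhibition = (1 − treated/control tumor weight) × 100%.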

Mus musculus = experiment: Toxicity in Balb/c athymic nude mouse xenografted with human HCT116 cells assessed as change in feeding and animal behavior at 20 to 50 mg/kg, ip administered daily; type: organism-based, HCT-116; details: in vivo
[12] = Antiproliferative activity against human […] cells after 48 hrs by MTT assay; type: functional, cell-based
Summary of the method: (§1)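 HCT116, HepG2, SMMC-7721, SK-OV-3 and A2780s grown in DMEM; A549 and MCF-7 in RPMI-1640; all with 10% FBS and penicillin/streptomycin at 37 °C, 5% CO2. Log-phase cells at 40,000-50,000 cells/mL treated with graded concentrations for 48 h. MTT 3 h, DMSO solubilization, A570. IC50 from percent growth versus untreated control; mean ± SEM of ≥3 independent dose-response experiments.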

[13] = Antiproliferative activity against human A2780S cells after 48 hrs by MTT assay; type: functional, cell-based; details: A2780, 48 h; summary of the method: as §1
MCF7 = experiment: Antiproliferative activity against human MCF7 cells after 48 hrs by MTT assay; type: functional, cell-based; details: MCF7, 48 h; summary of the method: as §1
[14] = Antiproliferative activity against human HCC827 cells after 48 hrs by MTT assay; type: functional, cell-based; details: HCC827, 48 h
HCT-116 [15] = experiment: Induction of apoptosis in human HCT116 cells assessed as early apoptotic cells at 0.2 uM after 24 hrs by annexin V/propidium iodide staining-based flow cytometry (reference value: 2.83%); type: functional
Summary of the method: (§2)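 HCT116 cells treated with compound or DMSO for 24 or 48 h, trypsinized, washed twice in PBS and dual-stained with annexin-V and PI. Analysed by flow cytometry: early apoptotic cells scored as annexin-V+/PI−, late apoptotic cells as annexin-V+/PI+.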

HCT-116 [16] = experiment: Induction of apoptosis in human HCT116 cells assessed as late apoptotic cells at 0.2 uM after 24 hrs by annexin V/propidium iodide staining-based flow cytometry (reference value: 1.71%); type: functional; summary of the method: as §2
HCT-116 [17] = experiment: Induction of apoptosis in human HCT116 cells assessed as early apoptotic cells at 0.5 uM after 24 hrs by annexin V/propidium iodide staining-based flow cytometry (reference value: 2.83%); type: functional; summary of the method: as §2
HCT-116 [18] = experiment: Induction of apoptosis in human HCT116 cells assessed as late apoptotic cells at 1 uM after 24 hrs by annexin V/propidium iodide staining-based flow cytometry (reference value: 1.71%); type: functional
HCT-116 [19] = experiment: Induction of apoptosis in human HCT116 cells assessed as viable cells at 1 uM after 24 hrs by annexin V/propidium iodide staining-based flow cytometry (reference value: 92%); type: functional; details: HCT-116, 24 h, read-out: Activity
HCT-116 [20] = experiment: Induction of apoptosis in human HCT116 cells assessed as necrotic cells at 0.2 uM after 48 hrs by annexin V/propidium iodide staining-based flow cytometry (reference value: 3.49%); type: functional
HCT-116 [21] = experiment: Induction of apoptosis in human HCT116 cells assessed as early apoptotic cells at 1 uM after 48 hrs by annexin V/propidium iodide staining-based flow cytometry (reference value: 2.83%); type: functional; summary of the method: as §2
HCT-116 [22] = experiment: Induction of apoptosis in human HCT116 cells assessed as necrotic cells at 1 uM after 48 hrs by annexin V/propidium iodide staining-based flow cytometry (reference value: 3.49%); type: functional
HCT-116 [23] = experiment: Induction of apoptosis in human HCT116 cells assessed as viable cells at 1 uM after 48 hrs by annexin V/propidium iodide staining-based flow cytometry (reference value: 92%); type: functional; details: HCT-116, 48 h, read-out: Activity
HepG2 [24] = experiment: Cell cycle arrest in human HepG2 cells assessed as accumulation at G1 phase at 0.5 uM after 24 hrs by flow cytometry (reference value: 62.74%); type: functional

## CCOc1ccc(-c2nc(N)sc2-c2cc(OC)c(OC)c(OC)c2)cc1
HepG2 [1]
  Activity: 10.08%
HepG2 [2]
  Activity: 6.51%
HepG2 [3]
  viability at 0.2 µM: 81.8%
HepG2 [4]
  Activity: 7.86%
HepG2 [5]
  Activity: 8.34%
HepG2 [6]
  Activity: 0.79%
HepG2 [7]
  viability at 0.2 µM: 28.5%
HepG2 [8]
  Activity: 0.7%
HepG2 [9]
  viability at 0.5 µM: 29.6%
HepG2 [10]
  viability at 1 µM: 25.9%
HepG2 [11]
  Activity: Active
HUVEC
  Activity: Dose-dependent effect
SK-OV-3
  inhibition in vivo at 20 mg/kg: 49.6%
Mus musculus
  Activity: Non-toxic
[12]
  IC50: 23 nM
[13]
  IC50: 16 nM
MCF7
  IC50: 100 nM
[14]
  IC50: 97 nM
HCT-116 [15]
  Activity: 7.8%
HCT-116 [16]
  Activity: 8.08%
HCT-116 [17]
  Activity: 11.2%
HCT-116 [18]
  Activity: 17.1%
HCT-116 [19]
  viability at 1 µM: 62.1%
HCT-116 [20]
  Activity: 5.36%
HCT-116 [21]
  Activity: 43.1%
HCT-116 [22]
  Activity: 4.06%
HCT-116 [23]
  viability at 1 µM: 20.2%
HepG2 [24]
  Activity: 30.08%
